Source: PubChem (several laboratories)
Compounds with a hit are over-represented: about 3.9% of the library has one in this group of screens.
STAT1 inh – STAT1 signaling inhibition; inhibition, % at 5.5 µM; NIH 3T3 STAT1-luciferase reporter, IFN-gamma, luminescence; 200,000 tested, 0.35% active;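 active = inhibition above a set limit, the mean inhibition across all tested compounds plus 3 SD, cut at about 34% in these data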;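 note: 0% = IFN-gamma with DMSO and 100% = IFN-gamma with 300 µM nifuroxazide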
STAT1 activator – increases IFN-gamma driven STAT1 reporter signal; NIH 3T3 STAT1-luciferase reporter, luminescence; 100% = IFN-gamma alone, no compound; activation (% of control), % at 5.5 µM; 200,000 tested, 2.6% active; AID 932;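 active = activation above the screen-wide mean activation plus 3 SD, cut at about 130% in these data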;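 note: raw ratio to IFN-gamma control signal so 100% means no change and 0% no light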
STAT3 activator – increases IL-6 driven STAT3 reporter signal; activation (% of control), % at 5.6 µM; 190,000 tested, 0.91% active; U3A cells, IL-6 STAT3-luciferase reporter, luminescence; 100% = signal with IL-6 EC80 alone;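 active = activation above the screen-wide mean of compound activation plus 3 SD, cut at about 130% in these data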;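 note: 0% = background luminescence of wells with medium and substrate only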
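System – human U3A cells carrying STAT3-luciferase construct · Probe or stimulus – Interleukin-6, 33 ng/mL · Schedule – compound 1 h, then IL-6 6 h at 37 °C · Signal – luminescence from STAT3-driven luciferase reporter · Evaluation – percent of IL-6-only median luminescence · Benchmarks – IL-6-only high control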
NF-kB expr up – compounds increasing NF-kB expression in human neuronal cells; NF-kB reporter expression; stronger effect = higher value; 190,000 tested, 1.6% active; fold change at 12.5 µM; in the data active = fold change above about 3.3
Pf gametocyte – inhibitors of late stage P. falciparum gametocyte viability. P. falciparum stage V gametocytes, ATP luminescence, 24 h. inhibition, % at 10.9 µM. 150,000 tested, 0.065% active. AID 743093;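 active = inhibition above the mean plus 3 SD of compounds within the control limits, set per campaign, cut at about 38% in these data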;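 note: 0% = DMSO wells and 100% = medium only without gametocytes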
APP 5'UTR act – activates APP 5'UTR luciferase reporter | activation, % at 2 µM | AID 1276 | 190,000 tested, 1% active | SH-SY5Y APP 5'UTR luciferase reporter, luminescence; zero percent = DMSO vehicle wells;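 active = activation above a set limit, based on mean plus 3 SD of controls, cut at about 140% in these data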
* marks the source's active call; other numbers are inactive results; nt = no result shown.

SMILES	STAT1 inh	STAT1 activator	STAT3 activator	NF-kB expr up	Pf gametocyte	APP 5'UTR act
Cn1cc(S(=O)(=O)NCc2ccc(Cl)cc2)c(=O)n(C)c1=O	nt	nt	nt	nt	-9.6	nt
Oc1ccc(Br)cc1-c1cc(-c2ccccc2Cl)[nH]n1	nt	nt	nt	nt	-6.0	nt
CCCN(CCC)C1=CC(=[N+]2CCCC2)CC(C)(C)C1	27.7	75.5	44.4	0.59	15.5	1.6
CC1CCC(NC(=O)C(NC(=O)c2ccccc2)C(C)C)CC1 (stereo not given)	-0.7	99.8	107.6	0.92	-42.9	-2.9
Clc1cc(Cl)c2nc(N3CCCCC3)sc2c1	-26.1	123.7	115.2	3.3*	2.5	62.8
OCC[C@H]1C[C@@H](O)[C@H](O)[C@]2(CCCO2)O1	nt	nt	nt	nt	-9.2	nt
O/C(=C\c1nc2ccccc2nc1/C=C(\O)c1ccccc1)c1ccccc1	-39.1	133.6*	145.4*	1.25	nt	83.5
COc1ccc(C(=O)OCC(=O)N2CCCC2=O)c(OC)c1	-44.6	139.0*	104.5	1.12	nt	3.4
O=C(COC(=O)c1ccc(Br)o1)Nc1ccc(S(=O)(=O)N2CCCC2)cc1	-3.0	102.7	104.0	1.18	nt	-6.1
COc1cccc(C(=O)Oc2ccccc2/C=C\C(=O)c2cc3ccccc3o2)c1	3.8	96.6	105.3	20.7*	9.4	61.1
Cc1ccc2nc(-c3ccc(SCC(=O)Nc4nnc(C)s4)nc3)[nH]c2c1	-26.5	124.2	100.4	2.3	25.4	92.7
CC(=O)Nc1ccc(S(=O)(=O)N2CCN(Cc3cccc([N+](=O)[O-])c3)CC2)cc1	3.3	94.1	91.7	1.07	5.4	11.8
CCN(CC)c1ccc(-c2nn3c(-c4ccccc4OC)nnc3s2)cc1	-19.1	117.5	136.3*	1.72	nt	-93.9
Cc1ccc(NC(=S)NCCc2ccccc2)nc1	-41.7	136.5*	116.1	1.77	-15.7	28.8
CSc1ccccc1NC(=O)c1cc(CC(C)C)on1	-10.9	111.1	105.9	2.3	nt	35.9
O=C(O)COCC(=O)Nc1ccc(-n2cnnn2)cc1	-3.0	102.5	96.1	1.21	0.0	-0.4
CCn1c(/C=C/c2c[nH]c3ccccc23)nc2ccccc2c1=O	-54.7	148.2*	99.3	3.37*	7.9	181.8*
Brc1ccc(-c2csc(/N=C/N3CCCC3)n2)cc1	-33.5	131.5*	82.9	1.35	-4.5	28.9
Cc1cccc(OCC(=O)O/N=C(\N)c2ccccn2)c1C	-42.6	138.4*	103.6	2.17	nt	71.9
COc1ccc(NC(=O)c2cc3ccccc3o2)cc1	-48.4	146.0*	105.1	5.35*	nt	137.9*
Cc1ccc(/C=N/NC(=O)c2ccccn2)o1	-34.0	130.4*	102.8	1.91	7.8	14.8
Cc1cc(-c2ccccc2)n2ncc(-c3ccccc3)c2n1	-48.7	143.4*	59.6	1.43	16.0	165.8*
CCCCCCCOc1ccc(OC(=O)c2cccnc2)cc1	-1.7	103.4	85.0	10.5*	nt	2.6
COc1cccc(N=c2oc3ccccc3cc2-c2nc3ccccc3[nH]2)c1	-50.7	146.6*	143.3*	3.51*	nt	132.2
Cc1ccc(-n2c(C)cc(/C=c3/sc4nc5ccccc5n4c3=O)c2C)cc1	43.1*	60.6	49.6	0.38	nt	-27.3
SMILES	STAT1 inh	STAT1 activator	STAT3 activator	NF-kB expr up	Pf gametocyte	APP 5'UTR act
N/N=C/C(=N\Nc1ccc(Cl)cc1)C(=O)c1ccncc1	nt	nt	nt	nt	44.7*	nt
CCc1nnc(NS(=O)(=O)c2ccc(N/C=C/C(=O)c3ccc(OC)cc3)cc2)s1	-40.9	136.0*	99.7	1.1	2.9	6.1
O=C(Nc1cccnc1Cl)c1cc(-c2ccco2)on1	-28.9	126.7	107.3	2.81	nt	22.2
COc1ccc([C@H]2CC(=O)C=C(c3ccc(C)c(F)c3)C2)cc1	nt	nt	nt	nt	10.8	nt
CCCCCCSc1ccc([C@H]2N[C@@](CC(C)C)(C(=O)OC)[C@H]3C(=O)N(C)C(=O)[C@@H]23)cc1OC	nt	nt	nt	nt	9.9	nt
O=c1c2ccccc2nnn1CSc1ncnc2ccccc12	20.1	81.6	110.0	2.27	4.7	2.6
COc1cccc(OCc2nc3ccccc3[nH]2)c1	-28.6	125.9	91.6	3.36*	nt	131.0
O=Cc1cn(-c2ccccc2)nc1-c1ccc(F)cc1	nt	nt	nt	nt	-20.9	nt
COc1ccc(O)c(C(=O)CC(=O)c2ccccc2)c1	-34.4	131.5*	42.2	3.43*	nt	133.5
CC(C)(C)c1ccc(OCCCC(=O)N2CCOCC2)cc1	-36.1	131.6*	117.6	1.49	27.3	15.4
